Reference: PMC4362967 (Chemistry & biology, 2015)
Where a SMILES comes first, the peptide text is derived from it. [ ]: non-standard residue; d: D form.

Experiments:
[1] = tested on: P. aeruginosa PA14 biofilms; assay: Flow cell biofilm assay with confocal microscopy; type: cell-based, Pseudomonas aeruginosa
In short: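 P. aeruginosa PA14 biofilms grown at 37°C in BM2 glucose minimal medium in flow chambers (1 × 4 × 40 mm channels). […] For eradication, test compound was first added after 2 days of growth. Cells were stained with LIVE/DEAD BacLight and imaged by confocal microscopy.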

E. coli mature biofilms = assay: Flow cell biofilm assay with confocal microscopy; type: cell-based, Escherichia coli; conditions: top FIC combination, added at day 2
In short: (§1)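 Biofilms grown at 37°C in BM2 glucose minimal medium in flow chambers (1 × 4 × 40 mm channels) for 72 h. Test compound, antibiotic or both were added to the flow-through medium at day 2 of biofilm formation. Combination levels were taken from checkerboard FIC results, with peptide levels lowered in some cases. Cells were stained with LIVE/DEAD BacLight and imaged by confocal microscopy with 3D reconstruction.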

P. aeruginosa PAO1 = assay: C. elegans survival assay, infected; type: in vivo, Caenorhabditis elegans; conditions: peptide 20 μg/ml, 25°C, average ± SD, n ≥ 12
G. mellonella = G. mellonella survival assay, uninfected; conditions: in vivo
[2] = tested on: Klebsiella pneumoniae mature biofilms; assay: Flow cell biofilm assay with confocal microscopy; type: cell-based; conditions: top FIC combination, added at day 2
In short: as §1

[3] = tested on: S. enterica mature biofilms; assay: Flow cell biofilm assay with confocal microscopy; type: cell-based, Salmonella enterica; conditions: top FIC combination, added at day 2
In short: as §1

[4] = tested on: A. baumannii mature biofilms; assay: Flow cell biofilm assay with confocal microscopy; type: cell-based, Acinetobacter baumannii; conditions: 0.8 μg/ml DJK-5 with tobramycin, added at day 2
In short: as §1

P. aeruginosa = conditions: free swimming (planktonic) cells; ref Overhage et al, 2008; cited from earlier work
P. aeruginosa biofilm = conditions: relative to MIC; ref Overhage et al, 2008; cited from earlier work

Compound | biofilm inhibition in flow cells, combination with ciprofloxacin ([1]; 0.1 μg/ml of DJK-5 with 0.04 μg/ml of ciprofloxacin, added at day 0, 3 days) | eradication of 2-day-old biofilms, combination with ciprofloxacin ([1]; top FIC combination, added at day 2, P. aeruginosa PA14) | eradication of 2-day-old biofilms, combination with ceftazidime (E. coli mature biofilms) | C. elegans survival (%) 24h P. aeruginosa PAO1 (P. aeruginosa PAO1; 24 h post infection) [%] | C. elegans survival (%) 48h post infection P. aeruginosa PAO1 (P. aeruginosa PAO1; 48 h post infection) [%] | G. mellonella survival (%) 24h No infection (G. mellonella) [%] | G. mellonella survival (%) 48h No infection (G. mellonella) [%] | eradication of 2-day-old biofilms, combination with ciprofloxacin [2] | eradication of 2-day-old biofilms, combination with ceftazidime [3] | eradication of 2-day-old biofilms, combination with tobramycin [4] | MIC (P. aeruginosa) [mg/L] | concentration active against P. aeruginosa biofilms (P. aeruginosa biofilm)
CC[C@@H](C)[C@@H](NC(=O)[C@@H](C)NC(=O)[C@@H](CCCNC(=N)N)NC(=O)[C@@H](Cc1c[nH]c2ccccc12)NC(=O)[C@@H](CCC(N)=O)NC(=O)[C@H](N)C(C)C)C(=O)N[C@H](CCCNC(=N)N)C(=O)N[C@@H](C(=O)N[C@H](CCCNC(=N)N)C(=O)N[C@@H](C(=O)N[C@@H](C(=O)N[C@H](CCCNC(=N)N)C(N)=O)[C@H](C)CC)C(C)C)C(C)C [DJK5] (H-[dV][dQ][dW][dR][dA][dI][dR][dV][dR][dV][dI][dR]-NH2; N-terminus and C-terminus assumed) | complete biofilm inhibition | much more limited dispersal but triggered cell death in remaining cells | not synergistic | 99 ± 2 | 96 ± 4 | 100 ± 0 | 100 ± 0 | eradication | eradication | eradication | – | –
LL-37: the human peptide LL-37, cationic host defense peptide | – | – | – | – | – | – | – | – | – | – | > 64 | one sixteenth the MIC
